Screening results: PubChem BioAssay, The Scripps Research Institute Molecular Screening Center
SIAE primary – human SIAE inhibition, primary screen; Q9HAT2; SIAE FP-Rh probe binding, fluorescence polarization; inhibition, % at 9.66 µM; hit rate 0.69% among 370,000; AID 1053197;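 active means inhibition above a cutoff: mean of compounds within the control limits plus 3 SD of those, cut at about 17% in these data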
HTRA1 inhibitor – blocks human HTRA1 serine peptidase | Q92743 | recombinant HTRA1, FP-rhodamine activity-based probe, fluorescence polarization | inhibition, % at 5.96 µM | hit rate 0.5% among 340,000; in the data active means inhibition above about 36%
mABHD4 FP – inhibits mouse alpha/beta hydrolase domain 4; hit rate 0.54% among 370,000; inhibition, % at 8.92 µM; purified mABHD4, FP-Rh probe fluorescence polarization;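 active means inhibition exceeding the mean over every tested compound plus 3 SD, cut at about 30% in these data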
Target sequence (Q8VD66 whole entry, looked up, the tested form may be a part): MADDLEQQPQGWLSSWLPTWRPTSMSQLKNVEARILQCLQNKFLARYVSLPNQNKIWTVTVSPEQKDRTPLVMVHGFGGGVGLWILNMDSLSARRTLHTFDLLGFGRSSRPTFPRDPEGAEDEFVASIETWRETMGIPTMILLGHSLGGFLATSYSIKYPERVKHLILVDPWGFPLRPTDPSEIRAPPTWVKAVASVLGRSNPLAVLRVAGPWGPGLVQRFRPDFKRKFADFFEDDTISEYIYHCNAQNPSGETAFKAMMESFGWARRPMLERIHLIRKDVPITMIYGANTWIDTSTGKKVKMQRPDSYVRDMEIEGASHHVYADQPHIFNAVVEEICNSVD
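Assay system: mouse ABHD4 enzyme, wild type / Also added: fluorescent activity-based probe FP-Rh / Doses: single nominal dose of 8.92 µM, 0.89% DMSO final / Timing: 45 min compound pre-incubation plus 60 min probe step, 25 °C / Signal: FP readout, ex 525 nm / em 598 nm / Control set: S159A mutant/DMSO as 100%, compound-well median as 0%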
PRMT1 inh – PRMT1 (human) inhibition, primary screen. AID 652257. Q99873. recombinant PRMT1, activity-based probe fluorescence polarization. hit rate 1.3% among 370,000. inhibition, % at 2.79 µM;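 active means inhibition above about 21% made by adding two undisclosed values, limit read from the data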
Target sequence (Q99873 whole entry, looked up): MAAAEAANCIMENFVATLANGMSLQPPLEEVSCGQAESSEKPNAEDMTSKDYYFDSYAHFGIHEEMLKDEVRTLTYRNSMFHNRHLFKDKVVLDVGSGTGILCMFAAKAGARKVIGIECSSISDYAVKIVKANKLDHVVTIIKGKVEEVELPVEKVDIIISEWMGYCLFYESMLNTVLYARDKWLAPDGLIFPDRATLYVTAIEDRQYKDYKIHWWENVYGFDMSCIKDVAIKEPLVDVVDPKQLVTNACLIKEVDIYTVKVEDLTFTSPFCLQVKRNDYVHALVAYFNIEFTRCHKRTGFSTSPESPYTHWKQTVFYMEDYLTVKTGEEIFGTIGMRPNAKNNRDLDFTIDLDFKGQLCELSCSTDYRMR
TCR-CD3 inh – blocks the human TCR-CD3 interaction; TAMRA-labeled TCR probe fluorescence, biochemical; inhibition, % at 9.4 µM; hit rate 0.37% among 360,000; AID 651800; in the data active means inhibition above about 19%;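 further: recombinant mutant TCR 2C K166C tagged with TAMRA read by polarization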
PRMT1 confirm – PRMT1 (human) inhibition, FP confirmation | shares compounds with PRMT1 inh | recombinant His-PRMT1, activity-based probe fluorescence polarization | AID 687036 | inhibition, % at 2.79 µM | hit rate 42% among 3,300;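 active means mean inhibition across replicates above the hit cutoff derived for the earlier primary screen, cut at about 22% in these data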
Large screens that a line does not name were inactive (follow-up assays come after a bar, where shown). A selection: hits, their analogues and other compounds. The true share with any hit is near 2.6%.

COc1ccc([N+](=O)[O-])cc1NC(=O)CSc1nc(C)cc(C)n1	PRMT1 inh 54 | PRMT1 confirm 45
CC(C)CCCCCCCCc1cccc(O)c1C(=O)O	none (no result: HTRA1 inhibitor)
O=C(CC(SCCO)c1ccc(F)cc1)c1ccco1 (stereo not given)	PRMT1 inh 33 | PRMT1 confirm 30
CC(C)=CCC/C(C)=C/CN1CC(=O)N2[C@H](C[C@@]3(n4ccc5ccccc54)c4ccccc4N(S(=O)(=O)c4ccccc4)[C@@H]23)C1=O	none (no result: HTRA1 inhibitor, TCR-CD3 inh)
COc1ccc(S(=O)(=O)N2CCCCCC2)cc1C(=O)N1CCN(c2ccccc2C)CC1	none
Cc1c(CN2CCCC(C)C2)c(O)n(CCO)c(=O)c1C#N (stereo not given)	none
CN(CC(=O)Nc1ccccc1Cl)C(=O)COC(=O)c1ccc(=O)n(Cc2ccccc2)n1	none
O=C(CCN1C(=O)/C(=C\c2ccco2)SC1=S)Nc1ccc(C(=O)O)c(O)c1	PRMT1 inh 39 | PRMT1 confirm 28
CCN(C(=O)COc1cccc2cccnc12)C1CCS(=O)(=O)C1 (stereo not given)	PRMT1 inh 32.8 | PRMT1 confirm inactive
COc1ccc(C2OC(=O)c3ccccc3S2)cc1 (stereo not given)	PRMT1 inh 38.2 | PRMT1 confirm inactive
COc1cc(/C=N/Nc2ccc([N+](=O)[O-])cc2S(=O)(=O)N2CCOCC2)cc(OC)c1OC	none
CCc1cc2cc(C)c(C)cc2nc1SCC(=O)NNC(=O)c1ccco1	PRMT1 inh 29 | PRMT1 confirm inactive
COc1cc2c(cc1OC)[C@](C)(c1ccccc1)C[C@@H]2NCC=C(C)C	none (no result: HTRA1 inhibitor)
CC(C(=O)Nc1ccc(O)cc1C(=O)O)N1C(=O)/C(=C\c2cccs2)SC1=S (stereo not given)	PRMT1 inh 58 | PRMT1 confirm 28
COc1cccc(/C=C2\SC(=O)N(CCC(=O)N3CCC(C(=O)O)CC3)C2=O)c1	PRMT1 inh 30 | PRMT1 confirm inactive
O=C(N=Nc1c(O)[nH]c2ccc([N+](=O)[O-])cc12)c1ccccc1Cl	none
CCOc1ccc(N2C(=O)CC(NC3CCN(C(=O)c4ccc(F)cc4)CC3)C2=O)cc1 (stereo not given)	PRMT1 inh 53.0 | PRMT1 confirm inactive
CCn1c(C)c(C(C)=O)c(N2CCN(c3ccccc3)CC2)nc1=S	PRMT1 inh 36.9 | PRMT1 confirm inactive
CCOC(=O)c1ccc(NC(=S)N2CCSC2c2c(F)cc(F)cc2F)cc1 (stereo not given)	PRMT1 inh 89 | PRMT1 confirm inactive
Cc1cc(S(=O)(=O)Nc2ccc(N3CCOCC3)cc2)ccc1Br	PRMT1 inh 29 | PRMT1 confirm inactive
O=c1[nH]c(-c2ccc(Cl)cc2)cs1	none
COc1ccc(-c2csc(=NCCO)n2-c2ccccc2)cc1	PRMT1 inh 64 | PRMT1 confirm inactive
CCc1ccc(C=NN2CCN(Cc3ccc(C)cc3C)CC2)cc1	none (no result: HTRA1 inhibitor, TCR-CD3 inh)
N#Cc1cccc(NC(=O)O[C@@H]2CC[C@@]34CCCN3C(=O)CCC[C@H]4C2)c1	none (no result: HTRA1 inhibitor, TCR-CD3 inh)
C=CCN1[C@H](C)COc2cc(N3CCSCC3)ccc2S1(=O)=O	none (no result: HTRA1 inhibitor, TCR-CD3 inh)
O=C(CSC1=NCCS1)NC(NC(=O)CSC1=NCCS1)c1ccccc1	PRMT1 inh 26.0 | PRMT1 confirm inactive
O=C1C2C3C=CC(CNS(=O)(=O)c4ccccc4)(O3)C2C(=O)N1c1ccc(Cl)cc1 (stereo not given)	PRMT1 inh 80 | PRMT1 confirm 69
O=[N+]([O-])c1ccc(NC2CCN(Cc3ccccc3)CC2)c([N+](=O)[O-])c1	none
C/C(=N\Nc1nc(-c2cc(C)ccc2C)cs1)c1cc2ccccc2oc1=O	none
CCOC(=O)[C@@]12CCCC=C1N(CCc1ccc(Cl)cc1)C(=O)[C@H]2CC(=O)N1CCC(c2ccccc2)CC1	none (no result: HTRA1 inhibitor, TCR-CD3 inh)
C[C@H]1C2CC(OC(=O)NCCCc3ccccc3)C(C2)[C@H]2CCCCN21 (stereo not given in full)	none (no result: HTRA1 inhibitor, TCR-CD3 inh)
O=C(CN1CCc2onc(-c3ccc(-n4cc(C5=CCCCC5)nn4)cc3)c2C1=O)N1CCOCC1	none (no result: HTRA1 inhibitor, TCR-CD3 inh)
O=c1c(-c2ccc(O)cc2)coc2cc(O)ccc12	none
Cc1cc(C)cc(OCC(=O)Nc2nc(-c3cccnc3)cs2)c1	PRMT1 inh 35 | PRMT1 confirm inactive
Cc1ccc(O)c(CP(=O)(c2ccccc2)c2ccccc2)c1	none
Cc1cc(-c2ccco2)n(CC(=O)NCCCc2ccccc2)n1	PRMT1 inh 47.0 | PRMT1 confirm inactive
O=C(Nc1nc2ccccc2s1)c1ccccc1	none
CC(=O)N1CCN(C(=O)C2CCCN(C(=O)c3ccc4c(c3)NC(=O)CS4)C2)CC1 (stereo not given)	none (no result: HTRA1 inhibitor, TCR-CD3 inh)
NC(=O)CCC(NC(=O)c1ccc(Cl)cc1)C(=O)O (stereo not given)	PRMT1 inh 52 | PRMT1 confirm inactive
Oc1csc(Cc2nc(-c3ccc4ccccc4c3)cs2)n1	none
COc1cc(N=c2ssnc2Cl)c(OC)cc1Cl	PRMT1 inh 93.7 | PRMT1 confirm 91.4
COC(=O)[C@]12C[C@H](CC(=O)NCCc3ccccc3OC)C(=O)N(Cc3cccc4ccccc34)C1=C[C@H](C(C)C)O[C@@H]2C1CC1	none (no result: HTRA1 inhibitor, TCR-CD3 inh)
COc1ccc2c(CCN3C(=O)c4ccccc4C3=O)c(-c3c(CCN4C(=O)c5ccccc5C4=O)c4ccccc4n3C(=O)OC(C)(C)C)[nH]c2c1	none (no result: HTRA1 inhibitor, TCR-CD3 inh)
Nc1[nH]c(C(=O)c2ccc(Br)cc2)c(-c2c(F)cccc2F)c1C(=O)NCCc1c[nH]c2ccccc12	none (no result: HTRA1 inhibitor)
Oc1c(C=Nc2cccnc2)sc2ccccc12	PRMT1 inh 65.1 | PRMT1 confirm 45.1
O=C(C1COc2ccccc2O1)N1CCCC1 (stereo not given)	none
O=C1CCC(=O)N1c1ccc(CSc2nc3ccccc3[nH]2)cc1	PRMT1 inh 33 | PRMT1 confirm 28
FC(F)Sc1ccc(Nc2ncnc3nc[nH]c23)cc1	PRMT1 inh 35 | PRMT1 confirm inactive
COC(=O)c1c(N)sc(C(=O)NCCc2ccccc2)c1C	PRMT1 inh 26 | PRMT1 confirm 30
COc1ccc(-c2csc(NC(C)=O)n2)cc1OC	none
CN(Cc1ccc2c(c1)CCCN2C)C(=O)[C@H]1O[C@@H](n2ccc(=O)[nH]c2=O)[C@H](O)[C@@H]1O	PRMT1 inh 51.9 (no result: HTRA1 inhibitor) | PRMT1 confirm inactive
Cc1cc(/C=C2\Sc3ccccc3N2C)cc(C)[n+]1CC1CCCO1 (stereo not given)	PRMT1 inh 100 (no result: HTRA1 inhibitor) | PRMT1 confirm inactive
Cc1ccc(OCCC(=O)OCC(=O)Nc2ccc(C)cc2Cl)cc1	none
Cc1ccc(-c2nc3ccccn3c2Nc2ccccc2)o1	PRMT1 inh 49 | PRMT1 confirm inactive
CC1=C(C(=O)NCc2ccc3c(c2)OCO3)C2(CCC(C)CC2)OC1=O (stereo not given)	none
CCOc1ccc(N2C(=O)CC(NC3CCN(C(=O)c4cccc(Cl)c4)CC3)C2=O)cc1 (stereo not given)	PRMT1 inh 65.5 | PRMT1 confirm inactive
CN1CC=C2C(C#N)=C(N)C(C#N)(C#N)C(Cc3ccccc3)C2C1 (stereo not given)	PRMT1 inh 45.5 | PRMT1 confirm inactive
CCOC(=S)SCC(=O)Nc1ncc(C)s1	PRMT1 inh 59 | PRMT1 confirm 46
